Only a selection was taken, and hits are over-represented in it overall.
XBP1 UPR activ: adaptive UPR (XBP1) activation. activation, % at 20 µM. CHO-XBP1 luciferase reporter, IRE1-XBP1 UPR activation, luminescence; percent of tunicamycin response, DMSO as zero. AID 463104. actives 0.33% (n = 330,000);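 active = versus positive control, 20 µM dose yields 30% or more activation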
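incubation = overnight seeding at 37 °C, 6 h compound treatment at 37 °C | assay system = CHO-XBP1 cells stably carrying IRE1-XBP1-driven luciferase reporter | input = 1000 cells per well | detection = luciferase luminescence | dosing = single point, 20 µM final compound, 1% DMSO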
CHOP UPR activ: apoptotic UPR (CHOP) activation; actives 0.34% (n = 330,000); activation, % at 10 µM; CHO-CHOP luciferase reporter, luminescence; percent of tunicamycin response over DMSO baseline;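 active = at 10 µM dose, activation of 40% or more, normalized to positive control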
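Assay system: CHO-CHOP cells, stable luciferase reporter of PERK-eIF2a-CHOP signalling / Buffer or medium: F12 plus 10% serum / Compound dosing: one dose, 10 µM in 0.5% DMSO / Times: 6 h compound treatment, 37 °C / Technique: luciferase luminescence / Read-out: % reporter activation, DMSO baseline versus tunicamycin full activation / Benchmarks: tunicamycin and DMSO controls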
CHOP inhibitor: blocks CHOP induction under ER stress; CHO-K1 CHOP-promoter luciferase, tunicamycin-induced, 15-18 h; AID 2732; actives 3.8% (n = 220,000); inhibition, % at 10 µM;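 active = compounds that reduced the stress-induced luciferase reporter signal by more than about 70% of percent inhibition, limit read from the data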
Jurkat NFkB inh: inhibitors of the PMA/ionomycin-induced NF-kB reporter in Jurkat cells. AID 435003. actives 0.53% (n = 330,000). PMA/ionomycin-induced NF-kB luciferase reporter, luminescence. inhibition, % at 4 µM; in the data active = inhibition above about 50%
697 NFkB inh: inhibitors of the PMA/ionomycin-induced NF-kB reporter in 697 B cells. 697 B-cell NF-kB luciferase reporter, 16 h. actives 0.33% (n = 330,000). inhibition, % at 4 µM; in the data active = inhibition above about 35%
CHOP UPR conf: confirmation of apoptotic unfolded protein response (CHOP) activators. activation, % at 10 µM. actives 64% (n = 1,000). shares compounds with CHOP UPR activ. AID 463112. CHO-CHOP cells, CHOP-luciferase reporter luminescence; percent of tunicamycin response, DMSO as zero; in the data active = activation above about 33%
UPR XBP1 confirm: adaptive UPR (XBP1) activation, confirmed | AID 485299 | CHO-XBP1 IRE1-XBP1 luciferase reporter, luminescence | shares compounds with XBP1 UPR activ | activation, % at 20 µM | actives 63% (n = 1,000);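 active = reporter signal at least 30% of the positive control's activation in two or more of four replicate wells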
Each line names hits and unclear results; the compound was inactive in the other large screens (follow-up assays come after a bar, where shown).

COCc1ccc(O)c2ncccc12	XBP1 UPR activ 37, CHOP UPR activ 43, CHOP inhibitor 82 | CHOP UPR conf 73
O=C(CN1C(=O)CCSc2ccc(S(=O)(=O)N3CCOCC3)cc21)Nc1cccc(F)c1	none (no result: CHOP inhibitor)
CCOc1ccccc1N=Cc1c(O)c2ccccc2oc1=O	XBP1 UPR activ 179, CHOP UPR activ 162 (no result: CHOP inhibitor) | CHOP UPR conf 120 | UPR XBP1 confirm 125
O=C(Nc1ccc(-c2nc3cc(NC(=O)c4cccs4)ccc3o2)cc1)c1cccs1	XBP1 UPR activ 148, CHOP UPR activ 195 | CHOP UPR conf 202 | UPR XBP1 confirm 324
CCN(CC)CCNC(=O)C(=O)Nc1ccc2c(c1)N(S(=O)(=O)c1cccs1)CCC2	none (no result: CHOP inhibitor)
CCOc1ccc(-n2c(C)cc(C(=O)CCl)c2C)cc1	XBP1 UPR activ 70, CHOP UPR activ 244 | CHOP UPR conf 621 | UPR XBP1 confirm 202
COc1ccc(C(=O)OCC(=O)c2c[nH]c3ccccc23)c(OC)c1	none (no result: CHOP inhibitor)
O=C(OC1CCCCC1)c1ccc(NC(=O)C2CCCCC2)cc1	none
CCCCCN(C(=O)CCC(=O)OCc1ccc(Cl)cc1Cl)c1c(N)n(CCCC)c(=O)[nH]c1=O	none (no result: CHOP inhibitor)
CCOC(=O)c1ccc(-c2ccc(/C=N/NC(=O)CN(c3cccc(C)c3)S(C)(=O)=O)o2)cc1	XBP1 UPR activ 115, CHOP UPR activ 55, CHOP inhibitor 79 | CHOP UPR conf 50 | UPR XBP1 confirm 48
O=C(CN1CCc2ccccc2C1)Nc1ccccc1F	none (no result: CHOP inhibitor)
COc1ccc(N=Cc2c(O)c3ccccc3oc2=O)cc1	XBP1 UPR activ 102, CHOP UPR activ 128 | CHOP UPR conf 68 | UPR XBP1 confirm 38
O=C(Nc1nc(-c2ccccn2)cs1)c1cc(Cl)ccc1[N+](=O)[O-]	CHOP UPR activ 66 | CHOP UPR conf 167
O=C(Oc1ccc(N2C(=O)CCC2=O)cc1)c1ccccc1Cl	none
O=C(CN1CCN(S(=O)(=O)c2ccccc2)CC1)N1CCc2ccccc21	none (no result: CHOP inhibitor)
COc1cc(S(=O)(=O)N2CCC(c3nc4ccccc4s3)CC2)ccc1S(=O)(=O)N1CC(C)CC(C)C1 (centres undefined)	CHOP UPR activ 209 | CHOP UPR conf inactive
CCOc1cc(/C=N\NC(=O)c2ccc(NC(=O)CC)cc2)ccc1OC(=O)c1ccccc1	CHOP UPR activ 57, CHOP inhibitor 75 | CHOP UPR conf inactive
O=C(Nc1nc(-c2ccc3ccccc3c2)cs1)c1ccc(N2C(=O)CCC2=O)cc1	XBP1 UPR activ 45, CHOP UPR activ 76 | CHOP UPR conf 56 | UPR XBP1 confirm 47
O=C(/C(=C\c1ccccc1)c1nc2ccccc2[nH]1)c1ccc(Cl)cc1	XBP1 UPR activ 53, CHOP UPR activ 104, CHOP inhibitor 87 | CHOP UPR conf 267 | UPR XBP1 confirm inactive
Cc1ccn2c(=O)nc(SCC(=O)N3N=C(c4cccs4)CC3c3ccc(F)cc3)nc2c1 (centres undefined)	none (no result: CHOP inhibitor)
Cc1ccc(C)c(N=Cc2c(O)c3ccccc3oc2=O)c1	XBP1 UPR activ 55, CHOP UPR activ 61 (no result: CHOP inhibitor) | CHOP UPR conf 49 | UPR XBP1 confirm 46
N#C/C(=C\c1ccc(OCc2ccccc2)cc1)C(=O)Nc1nc2c(s1)CCN(Cc1ccccc1)C2	XBP1 UPR activ 42, CHOP UPR activ 91 | CHOP UPR conf 145 | UPR XBP1 confirm 132
COc1cccc(C(=O)Nc2cccc3ccccc23)c1OC	none (no result: CHOP inhibitor)
Oc1ccc(/C=N/N(c2ccccc2)c2ccccc2)cc1O	CHOP UPR activ 107 (no result: CHOP inhibitor) | CHOP UPR conf 33
COc1ccc(/C=N/NC(=O)c2cccnc2)cc1CN1CCc2ccccc2C1	none

Screening data from PubChem.
